Assay results as given in ChEMBL document CHEMBL1126715, “Synthesis and tissue distribution of (m-[125I]iodobenzyl)trozamicol ([125I]MIBT): potential radioligand for mapping central cholinergic innervation” (J Med Chem, 1993).

Key:
Rattus norvegicus [1] = organism: Rattus norvegicus; assay: Tissue distribution in rat heart after 30 minutes (n=3); type: ADME, organism-based; conditions: in vivo, 0.5 h
Procedure, shortened: (§1)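 Male Wistar rats (200-350 g) under ether, iv [125I]tracer (3-5 μCi in 0.1 mL 50% aqueous EtOH). At 5, 30, 60 or 180 min, blood taken by cardiac puncture and the rat killed by cardiectomy. Organs weighed and γ-counted against 1:100 dilutions of the injected dose; results in % injected dose/g, with range.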

Rattus norvegicus [2] = organism: Rattus norvegicus; assay: Tissue distribution in rat heart after 5 minutes (n=3); type: ADME, organism-based; conditions: in vivo
Procedure, shortened: (§2)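 Male Wistar rats (200-350 g) under ether anesthesia; radiotracer (3-5 μCi in 0.1 mL 50% aqueous ethanol) given iv. At 5, 30, 60 and 180 min, blood was drawn by cardiac puncture and animals were killed by cardiectomy. Organs were weighed and γ-counted against a 1:100 dilution of the injected dose. Results are given as % injected dose/g tissue; ratios are taken between tissue levels.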

Rattus norvegicus [3] = organism: Rattus norvegicus; assay: Tissue distribution in rat kidney after 180 minutes (n=3); type: ADME, organism-based; conditions: in vivo, 3 h; procedure, shortened: as §2
Rattus norvegicus [4] = organism: Rattus norvegicus; assay: Tissue distribution in rat kidney after 30 minutes (n=3); type: ADME, organism-based; conditions: in vivo, 0.5 h; procedure, shortened: as §2
Rattus norvegicus [5] = organism: Rattus norvegicus; assay: Tissue distribution in rat kidney after 5 minutes (n=3); type: ADME, organism-based; conditions: in vivo; procedure, shortened: as §2
Rattus norvegicus [6] = organism: Rattus norvegicus; assay: Tissue distribution in rat kidney after 60 minutes (n=3); type: ADME, organism-based; conditions: in vivo, 1 h; procedure, shortened: as §2
Rattus norvegicus [7] = organism: Rattus norvegicus; assay: Tissue distribution in rat liver after 180 minutes (n=3); type: ADME, organism-based; conditions: in vivo, 3 h; procedure, shortened: as §1
Rattus norvegicus [8] = organism: Rattus norvegicus; assay: Tissue distribution in rat liver after 30 minutes (n=3); type: ADME, organism-based; conditions: in vivo, 0.5 h; procedure, shortened: as §2
Rattus norvegicus [9] = organism: Rattus norvegicus; assay: Tissue distribution in rat liver after 5 minutes (n=3); type: ADME, organism-based; conditions: in vivo; procedure, shortened: as §1
Rattus norvegicus [10] = organism: Rattus norvegicus; assay: Tissue distribution in rat liver after 60 minutes (n=3); type: ADME, organism-based; conditions: in vivo, 1 h; procedure, shortened: as §2
Rattus norvegicus [11] = organism: Rattus norvegicus; assay: Tissue distribution in rat lung after 180 minutes (n=3); type: ADME, organism-based; conditions: in vivo, 3 h; procedure, shortened: as §1
Rattus norvegicus [12] = organism: Rattus norvegicus; assay: Tissue distribution in rat lung after 30 minutes (n=3); type: ADME, organism-based; conditions: in vivo, 0.5 h; procedure, shortened: as §2
Rattus norvegicus [13] = organism: Rattus norvegicus; assay: Tissue distribution in rat lung after 60 minutes (n=3); type: ADME, organism-based; conditions: in vivo, 1 h; procedure, shortened: as §2
Rattus norvegicus [14] = organism: Rattus norvegicus; assay: Tissue distribution in rat muscle after 180 minutes (n=3); type: ADME, organism-based; conditions: in vivo, 3 h; procedure, shortened: as §2
Rattus norvegicus [15] = organism: Rattus norvegicus; assay: Tissue distribution in rat muscle after 30 minutes (n=3); type: ADME, organism-based; conditions: in vivo, 0.5 h; procedure, shortened: as §1
Rattus norvegicus [16] = organism: Rattus norvegicus; assay: Tissue distribution in rat muscle after 5 minutes (n=3); type: ADME, organism-based; conditions: in vivo; procedure, shortened: as §2
Rattus norvegicus [17] = organism: Rattus norvegicus; assay: Tissue distribution in rat muscle after 60 minutes (n=3); type: ADME, organism-based; conditions: in vivo, 1 h; procedure, shortened: as §1
Rattus norvegicus [18] = organism: Rattus norvegicus; assay: Tissue distribution in rat spleen after 180 minutes (n=3); type: ADME, organism-based; conditions: in vivo, 3 h; procedure, shortened: as §2
Rattus norvegicus [19] = organism: Rattus norvegicus; assay: Tissue distribution in rat spleen after 30 minutes (n=3); type: ADME, organism-based; conditions: in vivo, 0.5 h; procedure, shortened: as §2
Rattus norvegicus [20] = organism: Rattus norvegicus; assay: Tissue distribution in rat spleen after 5 minutes (n=3); type: ADME, organism-based; conditions: in vivo; procedure, shortened: as §1
Rattus norvegicus [21] = organism: Rattus norvegicus; assay: Tissue distribution in rat spleen after 60 minutes (n=3); type: ADME, organism-based; conditions: in vivo, 1 h; procedure, shortened: as §2
Rattus norvegicus [22] = organism: Rattus norvegicus; assay: Tissue distribution in rat thyroid after 180 minutes (n=3); type: ADME, organism-based, Thyroid gland; conditions: in vivo, 3 h; procedure, shortened: as §2
Rattus norvegicus [23] = organism: Rattus norvegicus; assay: Tissue distribution in rat thyroid after 30 minutes (n=3); type: ADME, organism-based, Thyroid gland; conditions: in vivo, 0.5 h; procedure, shortened: as §2
Rattus norvegicus [24] = organism: Rattus norvegicus; assay: Tissue distribution in rat thyroid after 5 minutes (n=3); type: ADME, organism-based, Thyroid gland; conditions: in vivo; procedure, shortened: as §1
Rattus norvegicus [25] = organism: Rattus norvegicus; assay: Tissue distribution in rrat heart after 60 minutes (n=3); type: ADME, organism-based; conditions: in vivo, 1 h; procedure, shortened: as §2
Rattus norvegicus [26] = organism: Rattus norvegicus; assay: Effect of vesamicol on the accumulation in rat thyroid in group 2 (n=3); type: ADME, organism-based, Thyroid gland; conditions: in vivo
Procedure, shortened: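 Male Wistar rats (n = 4/group) given iv vehicle (100 μL 50% aqueous EtOH) or dl-vesamicol (1.01 μmol/kg); 15 min later iv radiotracer (2.0 μCi in 100 μL 50% aqueous EtOH); killed 30 min post-tracer. Blood by cardiac puncture, organs weighed and γ-counted vs 1:100 injected-dose dilution; % dose/g tissue (range); tissue/blood ratios.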

Rattus norvegicus [27] = organism: Rattus norvegicus; assay: Tissue distribution in rat blood after 180 minutes (n=3); type: ADME, organism-based; conditions: in vivo, 3 h; procedure, shortened: as §2
Rattus norvegicus [28] = organism: Rattus norvegicus; assay: Tissue distribution in rat blood after 30 minutes (n=3); type: ADME, organism-based; conditions: in vivo, 0.5 h; procedure, shortened: as §2
Rattus norvegicus [29] = organism: Rattus norvegicus; assay: Tissue distribution in rat blood after 5 minutes (n=3); type: ADME, organism-based; conditions: in vivo; procedure, shortened: as §2
Rattus norvegicus [30] = organism: Rattus norvegicus; assay: Tissue distribution in rat blood after 60 minutes (n=3); type: ADME, organism-based; conditions: in vivo, 1 h; procedure, shortened: as §1
Rattus norvegicus [31] = organism: Rattus norvegicus; assay: Tissue distribution in rat brain after 180 minutes (n=3); type: ADME, organism-based; conditions: in vivo, 3 h; procedure, shortened: as §1
Rattus norvegicus [32] = organism: Rattus norvegicus; assay: Tissue distribution in rat brain after 30 minutes (n=3); type: ADME, organism-based; conditions: in vivo, 0.5 h; procedure, shortened: as §2
Rattus norvegicus [33] = organism: Rattus norvegicus; assay: Tissue distribution in rat brain after 5 minutes (n=3); type: ADME, organism-based; conditions: in vivo; procedure, shortened: as §2
Rattus norvegicus [34] = organism: Rattus norvegicus; assay: Tissue distribution in rat brain after 60 minutes (n=3); type: ADME, organism-based; conditions: in vivo, 1 h; procedure, shortened: as §2
Rattus norvegicus [35] = organism: Rattus norvegicus; assay: Tissue distribution in rat gonads after 180 minutes (n=3); type: ADME, organism-based, Gonad; conditions: in vivo, 3 h; procedure, shortened: as §2

**Q.** For `O[C@@H]1CCN(Cc2cccc([125I])c2)C[C@H]1N1CCC(c2ccccc2)CC1` (stereo in doubt; (-)), which Dose/g (Rattus norvegicus [1]) is on record?
**A.** 0.75%

**Q.** What about the Dose/g (Rattus norvegicus [2]) of the same compound?
**A.** 1.32%

**Q.** And the Dose/g (Rattus norvegicus [3])?
**A.** 3.27%

**Q.** What about the Dose/g (Rattus norvegicus [4]) of the same compound?
**A.** 3.53%

**Q.** And the Dose/g (Rattus norvegicus [5])?
**A.** 3.71%

**Q.** And the Dose/g (Rattus norvegicus [6])?
**A.** 3.13%

**Q.** What about the Dose/g (Rattus norvegicus [7]) of the same compound?
**A.** 2.23%

**Q.** And the Dose/g (Rattus norvegicus [8])?
**A.** 2.35%

**Q.** What about the Dose/g (Rattus norvegicus [9]) of the same compound?
**A.** 2.07%

**Q.** And the Dose/g (Rattus norvegicus [10])?
**A.** 2.63%

**Q.** And the Dose/g (Rattus norvegicus [11])?
**A.** 2.01%

**Q.** What about the Dose/g (Rattus norvegicus [12]) of the same compound?
**A.** 3.21%

**Q.** And the Dose/g (Rattus norvegicus [13])?
**A.** 2.41%

**Q.** What about the Dose/g (Rattus norvegicus [14]) of the same compound?
**A.** 0.27%

**Q.** What about the Dose/g (Rattus norvegicus [15]) of the same compound?
**A.** 0.3%

**Q.** What about the Dose/g (Rattus norvegicus [16]) of the same compound?
**A.** 0.46%

**Q.** And the Dose/g (Rattus norvegicus [17])?
**A.** 0.28%

**Q.** And the Dose/g (Rattus norvegicus [18])?
**A.** 1.28%

**Q.** What about the Dose/g (Rattus norvegicus [19]) of the same compound?
**A.** 1.24%

**Q.** And the Dose/g (Rattus norvegicus [20])?
**A.** 1.04%

**Q.** And the Dose/g (Rattus norvegicus [21])?
**A.** 1.17%

**Q.** What about the Dose/g (Rattus norvegicus [22]) of the same compound?
**A.** 11.55%

**Q.** And the Dose/g (Rattus norvegicus [23])?
**A.** 3.15%

**Q.** What about the Dose/g (Rattus norvegicus [24]) of the same compound?
**A.** 2.67%

**Q.** What about the Dose/g (Rattus norvegicus [25]) of the same compound?
**A.** 0.58%

**Q.** What about the Dose/g (Rattus norvegicus [26]) of the same compound?
**A.** 4.56%

**Q.** What about the Dose/g (Rattus norvegicus [27]) of the same compound?
**A.** 0.1%

**Q.** And the Dose/g (Rattus norvegicus [28])?
**A.** 0.11%

**Q.** And the Dose/g (Rattus norvegicus [29])?
**A.** 0.22%

**Q.** What about the Dose/g (Rattus norvegicus [30]) of the same compound?
**A.** 0.1%

**Q.** What about the Dose/g (Rattus norvegicus [31]) of the same compound?
**A.** 0.92%

**Q.** And the Dose/g (Rattus norvegicus [32])?
**A.** 0.99%

**Q.** What about the Dose/g (Rattus norvegicus [33]) of the same compound?
**A.** 0.92%

**Q.** And the Dose/g (Rattus norvegicus [34])?
**A.** 0.83%

**Q.** What about the Dose/g (Rattus norvegicus [35]) of the same compound?
**A.** 0.2%
